Experimental data as given in ChEMBL document CHEMBL5058577, “EUbOPEN Chemogenomics Library 2 (Multiplex)” (2022).

Test system: HEK-293T
Test: Multiplex assay against HEK293T
Format: toxicity, cell-based
Conditions: human
Procedure, shortened: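 Cells were classed with CellPathfinder machine-learning gating, first as Hoechst high-intensity objects or normal cells, then (normal cells) as healthy, pyknosed or fragmented nuclei, and finally (pyknosed cells) as mitotic or apoptotic. Staining of live cells at seeding used Hoechst33342, BioTracker Green Microtubule Cytoskeleton Dye, MitoTracker Red and Annexin V Alexa Fluor 680, with imaging on a CQ1 microscope at 37°C and 5% CO2 after compound addition. Tubulin, mitochondrial-mass and membrane-permeability phenotypes are per cents of healthy-nucleus cells.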

[1] = 12 h, 1 µM, compound concentration 1 uM, replicate 1
[2] = 12 h, 1 µM, compound concentration 1 uM, replicate 2
[3] = 12 h, 10 µM, compound concentration 10 uM, replicate 1
[4] = 12 h, 10 µM, compound concentration 10 uM, replicate 2
[5] = 24 h, 1 µM, compound concentration 1 uM, replicate 1
[6] = 24 h, 1 µM, compound concentration 1 uM, replicate 2
[7] = 24 h, 10 µM, compound concentration 10 uM, replicate 1
[8] = 24 h, 10 µM, compound concentration 10 uM, replicate 2
[9] = 48 h, 1 µM, compound concentration 1 uM, replicate 1
[10] = 48 h, 1 µM, compound concentration 1 uM, replicate 2
[11] = 48 h, 10 µM, compound concentration 10 uM, replicate 1
[12] = 48 h, 10 µM, compound concentration 10 uM, replicate 2

## O=C(Nc1cc(-c2ccccc2)nn1-c1ccccc1F)c1ccc([N+](=O)[O-])cc1
[1]
  Population Apoptotic (%): 33%
  Population Fragmented Nuclei (%): 7%
  Population Healthy Nuclei (%): 78%
  Population Hoechst High Intensity Objects (%): 9%
  Population Membrane Permeable-Phenotype (%): 0%
  Population Mitochondria Different-Phenotype (%): 31%
  Population Mitotic Cells (%): 66%
  Population Normal (%): 90%
  Population Pyknosed Nuclei (%): 13%
  Population Tubulin-Different-Phenotype (%): 19%
  Total Cell Count: 402
[2]
  Population Apoptotic (%): 37%
  Population Fragmented Nuclei (%): 6%
  Population Healthy Nuclei (%): 83%
  Population Hoechst High Intensity Objects (%): 6%
  Population Mitochondria Different-Phenotype (%): 48%
  Population Mitotic Cells (%): 62%
  Population Normal (%): 94%
  Population Pyknosed Nuclei (%): 9%
  Total Cell Count: 417
[3]
  Population Apoptotic (%): 37%
  Population Fragmented Nuclei (%): 10%
  Population Healthy Nuclei (%): 71%
  Population Hoechst High Intensity Objects (%): 5%
  Population Membrane Permeable-Phenotype (%): 0%
  Population Mitochondria Different-Phenotype (%): 41%
  Population Mitotic Cells (%): 62%
  Population Normal (%): 94%
  Population Pyknosed Nuclei (%): 17%
  Population Tubulin-Different-Phenotype (%): 40%
  Total Cell Count: 342
[4]
  Population Apoptotic (%): 44%
  Population Fragmented Nuclei (%): 6%
  Population Healthy Nuclei (%): 73%
  Population Hoechst High Intensity Objects (%): 6%
  Population Mitochondria Different-Phenotype (%): 65%
  Population Mitotic Cells (%): 55%
  Population Normal (%): 93%
  Population Pyknosed Nuclei (%): 20%
  Population Tubulin-Different-Phenotype (%): 45%
  Total Cell Count: 367
[5]
  Population Apoptotic (%): 33%
  Population Fragmented Nuclei (%): 8%
  Population Healthy Nuclei (%): 78%
  Population Hoechst High Intensity Objects (%): 4%
  Population Membrane Permeable-Phenotype (%): 0%
  Population Mitochondria Different-Phenotype (%): 21%
  Population Mitotic Cells (%): 66%
  Population Normal (%): 95%
  Population Pyknosed Nuclei (%): 12%
  Population Tubulin-Different-Phenotype (%): 17%
  Total Cell Count: 481
[6]
  Population Apoptotic (%): 35%
  Population Fragmented Nuclei (%): 12%
  Population Membrane Permeable-Phenotype (%): 1%
  Population Mitochondria Different-Phenotype (%): 31%
  Population Mitotic Cells (%): 64%
  Population Pyknosed Nuclei (%): 8%
  Population Tubulin-Different-Phenotype (%): 16%
  Total Cell Count: 530
[7]
  Population Apoptotic (%): 15%
  Population Fragmented Nuclei (%): 9%
  Population Healthy Nuclei (%): 77%
  Population Hoechst High Intensity Objects (%): 2%
  Population Membrane Permeable-Phenotype (%): 0%
  Population Mitochondria Different-Phenotype (%): 35%
  Population Mitotic Cells (%): 84%
  Population Normal (%): 97%
  Population Pyknosed Nuclei (%): 13%
  Population Tubulin-Different-Phenotype (%): 35%
  Total Cell Count: 434
[8]
  Population Apoptotic (%): 22%
  Population Fragmented Nuclei (%): 7%
  Population Healthy Nuclei (%): 83%
  Population Hoechst High Intensity Objects (%): 3%
  Population Mitochondria Different-Phenotype (%): 47%
  Population Mitotic Cells (%): 77%
  Population Normal (%): 96%
  Population Pyknosed Nuclei (%): 8%
  Population Tubulin-Different-Phenotype (%): 33%
  Total Cell Count: 482
[9]
  Population Apoptotic (%): 17%
  Population Fragmented Nuclei (%): 13%
  Population Healthy Nuclei (%): 79%
  Population Hoechst High Intensity Objects (%): 3%
  Population Membrane Permeable-Phenotype (%): 2%
  Population Mitochondria Different-Phenotype (%): 14%
  Population Mitotic Cells (%): 82%
  Population Normal (%): 96%
  Population Pyknosed Nuclei (%): 7%
  Population Tubulin-Different-Phenotype (%): 9%
  Total Cell Count: 893
[10]
  Population Apoptotic (%): 33%
  Population Fragmented Nuclei (%): 17%
  Population Healthy Nuclei (%): 74%
  Population Hoechst High Intensity Objects (%): 2%
  Population Mitochondria Different-Phenotype (%): 15%
  Population Mitotic Cells (%): 66%
  Population Normal (%): 97%
  Population Tubulin-Different-Phenotype (%): 11%
  Total Cell Count: 799
[11]
  Population Apoptotic (%): 22%
  Population Fragmented Nuclei (%): 12%
  Population Healthy Nuclei (%): 77%
  Population Hoechst High Intensity Objects (%): 2%
  Population Membrane Permeable-Phenotype (%): 2%
  Population Mitochondria Different-Phenotype (%): 19%
  Population Mitotic Cells (%): 77%
  Population Normal (%): 97%
  Population Pyknosed Nuclei (%): 9%
  Population Tubulin-Different-Phenotype (%): 23%
  Total Cell Count: 671
[12]
  Population Apoptotic (%): 20%
  Population Fragmented Nuclei (%): 15%
  Population Hoechst High Intensity Objects (%): 3%
  Population Membrane Permeable-Phenotype (%): 1%
  Population Mitochondria Different-Phenotype (%): 27%
  Population Mitotic Cells (%): 79%
  Population Normal (%): 96%
  Population Pyknosed Nuclei (%): 6%
  Population Tubulin-Different-Phenotype (%): 26%
  Total Cell Count: 666
